Data as given in ChEMBL document CHEMBL1156597, “Structure-activity relationship of kahalalide F synthetic analogues” (J Med Chem, 2008).

What was measured:
[1] = Cytotoxicity against human IGROV-ET cells after 48 hrs by SRB assay; format: functional; conditions: for CC50: read-out: LC50 (the source's name)
How it was run: (§1)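 Cells grown in RPMI 1640 with 10% FBS and penicillin/streptomycin at 37 °C and 5% CO₂, trypsinized, then seeded at 5 × 10³/well. After 18 h drug-free attachment, samples in DMSO/EtOH/PBS (0.5:0.5:99) were added for 48 h continuous exposure. Cells were fixed with cold TCA (1 h, 4 °C) and stained with SRB (10 min). Tris-solubilized stain read at 490 nm. Triplicate wells, mean ± SD; GI₅₀ derived.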

HT-29 = assay: Cytotoxicity against human HT29 cells after 48 hrs by SRB assay; format: functional, cell-based; conditions: Homo sapiens, HT-29, 48 h; for CC50: read-out: LC50 (the source's name); how it was run: as §1
[2] = Cytotoxicity against human HeLa-APL cells after 48 hrs by SRB assay; format: functional; how it was run: as §1
DU-145 = assay: Cytotoxicity against human DU145 cells after 48 hrs by SRB assay; format: functional, cell-based; conditions: Homo sapiens, DU-145, 48 h; for CC50: read-out: LC50 (the source's name); how it was run: as §1
LoVo [3] = assay: Cytotoxicity against human LoVo cells after 48 hrs by SRB assay; format: functional; conditions: for CC50: read-out: LC50 (the source's name)
PANC-1 = assay: Cytotoxicity against human PANC1 cells after 48 hrs by SRB assay; format: functional; conditions: PANC-1, 48 h; for CC50: read-out: LC50 (the source's name); how it was run: as §1
SK-BR-3 = assay: Cytotoxicity against human SKBR3 cells after 48 hrs by SRB assay; format: functional; conditions: SK-BR-3, 48 h; for GI50: read-out: GI50; for CC50: read-out: LC50 (the source's name); how it was run: as §1
[4] = Cytotoxicity against human IGROV cells after 48 hrs by SRB assay; format: functional; conditions: for CC50: read-out: LC50 (the source's name); how it was run: as §1
LNCaP = assay: Cytotoxicity against human LNcaP cells after 48 hrs by SRB assay; format: functional; conditions: for CC50: read-out: LC50 (the source's name); how it was run: as §1
K562 = assay: Cytotoxicity against human K562 cells after 48 hrs by SRB assay; format: functional; conditions: K562, 48 h; for CC50: read-out: LC50 (the source's name); how it was run: as §1
A549 = assay: Cytotoxicity against human A549 cells after 48 hrs by SRB assay; format: functional, cell-based; conditions: Homo sapiens, A549, 48 h; how it was run: as §1
HeLa = assay: Cytotoxicity against human HeLa cells after 48 hrs by SRB assay; format: functional; conditions: for CC50: read-out: LC50 (the source's name); how it was run: as §1
LoVo [5] = assay: Cytotoxicity against human doxorubicin resistant LoVo cells after 48 hrs by SRB assay; format: functional; conditions: for CC50: read-out: LC50 (the source's name); how it was run: as §1
SK-MEL-28 = assay: Cytotoxicity against human SK-MEL-28 cells after 48 hrs by SRB assay; format: functional, cell-based; conditions: Homo sapiens, SK-MEL-28, 48 h; for CC50: read-out: LC50 (the source's name); how it was run: as §1

Structure (SMILES)	GI50 [1]	GI50 ([1]; read-out: GI50)	CC50 [1]	CC50 (HT-29)	GI50 [2]	LC50 (concentration giving 50% net cell kill) [2]	TGI [2]	GI50 (DU-145)	GI50 (DU-145; read-out: GI50)	CC50 (DU-145)	GI50 (LoVo [3])	TGI (LoVo [3])	CC50 (LoVo [3])	GI50 (PANC-1)	TGI (PANC-1)	CC50 (PANC-1)	TGI (SK-BR-3)	GI50 (SK-BR-3)	CC50 (SK-BR-3)	GI50 [4]	further results
C/C=C1\NC(=O)[C@H](Cc2ccccc2)NC(=O)[C@@H](C(C)C)NC(=O)[C@@H]([C@H](C)CC)NC(=O)[C@H](NC(=O)[C@H](NC(=O)[C@H](CCCN)NC(=O)[C@H]2CCCN2C(=O)[C@H](NC(=O)[C@@H](NC(=O)[C@@H](NC(=O)[C@H](NC(=O)CCCC(C)C)C(C)C)C(C)C)C(C)C)C(C)C)[C@H](C)CC)[C@H](C)OC(=O)[C@H](C(C)C)NC1=O	248 nM	257 nM	64.8 nM	322 nM	324 nM	730 nM	467 nM	149 nM	175 nM	127 nM	276 nM	270 nM	264 nM	1120 nM	1260 nM	1420 nM	153 nM	166 nM	75.8 nM	118 nM	GI50 (HT-29): 300 nM; TGI (HT-29): 311 nM; GI50 ([4]; read-out: GI50): 183 nM; CC50 [4]: 55.9 nM; GI50 (LNCaP): 334 nM; TGI (LNCaP): 530 nM; CC50 (LNCaP): 733 nM; GI50 (K562): 718 nM; TGI (K562): 899 nM; CC50 (K562): 1100 nM; GI50 (A549): 445 nM; LC50 (A549): 640 nM; GI50 (A549; read-out: GI50): 258 nM; GI50 (HeLa): 134 nM; TGI (HeLa): 124 nM; CC50 (HeLa): 116 nM; CC50 (LoVo [5]): 28 nM; TGI (SK-MEL-28): 178 nM; GI50 (SK-MEL-28; read-out: GI50): 209 nM; CC50 (SK-MEL-28): 151 nM
C/C=C1\NC(=O)[C@H](Cc2ccccc2)NC(=O)[C@@H](C(C)C)NC(=O)[C@@H]([C@H](C)CC)NC(=O)[C@H](NC(=O)[C@H](NC(=O)[C@H](CCCN)NC(=O)[C@H]2CCCN2C(=O)[C@H](NC(=O)[C@@H](NC(=O)[C@H](Cc2ccccc2)NC(=O)[C@H](NC(=O)CCCC(C)C)C(C)C)C(C)C)C(C)C)[C@H](C)CC)[C@H](C)OC(=O)[C@H](C(C)C)NC1=O	197 nM	245 nM	518 nM	68.3 nM	145 nM	282 nM	142 nM	166 nM	191 nM	321 nM	332 nM	296 nM	210 nM	142 nM	304 nM	1720 nM	351 nM	303 nM	352 nM	103 nM	GI50 ([4]; read-out: GI50): 175 nM; CC50 [4]: 478 nM; GI50 (LNCaP): 61.7 nM; TGI (LNCaP): 132 nM; CC50 (LNCaP): 777 nM; GI50 (K562): 23.2 nM; TGI (K562): 106 nM; CC50 (K562): 1150 nM; LC50 (A549): 1330 nM; TGI (A549): 71.4 nM; GI50 (A549; read-out: GI50): 69.4 nM; GI50 (HeLa): 128 nM; TGI (HeLa): 137 nM; CC50 (HeLa): 352 nM; GI50 (LoVo [5]): 380 nM; TGI (LoVo [5]): 456 nM; CC50 (LoVo [5]): 252 nM; GI50 (SK-MEL-28): 146 nM; GI50 (SK-MEL-28; read-out: GI50): 152 nM; CC50 (SK-MEL-28): 158 nM
C/C=C1\NC(=O)[C@H](Cc2ccccc2)NC(=O)[C@@H](C(C)C)NC(=O)[C@@H]([C@H](C)CC)NC(=O)[C@H](NC(=O)[C@H](NC(=O)[C@H](CCCN)NC(=O)[C@H]2CCCN2C(=O)[C@H](NC(=O)[C@@H](NC(=O)[C@H](CC(C)C)NC(=O)[C@H](NC(=O)CCCC(C)C)C(C)C)C(C)C)C(C)C)[C@H](C)CC)[C@H](C)OC(=O)[C@H](C(C)C)NC1=O	583 nM	754 nM	538 nM	442 nM	1170 nM	890 nM	1020 nM	949 nM	959 nM	944 nM	417 nM	459 nM	331 nM	1110 nM	1280 nM	1760 nM	466 nM	428 nM	360 nM	566 nM	GI50 ([4]; read-out: GI50): 637 nM; CC50 [4]: 489 nM; GI50 (LNCaP): 1050 nM; TGI (LNCaP): 964 nM; CC50 (LNCaP): 879 nM; GI50 (K562): 542 nM; TGI (K562): 926 nM; CC50 (K562): 1630 nM; GI50 (A549): 602 nM; LC50 (A549): 5280 nM; GI50 (A549; read-out: GI50): 637 nM; GI50 (HeLa): 1060 nM; TGI (HeLa): 1020 nM; CC50 (HeLa): 983 nM; GI50 (LoVo [5]): 280 nM; TGI (LoVo [5]): 244 nM; CC50 (LoVo [5]): 256 nM; TGI (SK-MEL-28): 1210 nM; GI50 (SK-MEL-28; read-out: GI50): 1270 nM; CC50 (SK-MEL-28): 1140 nM
C/C=C1\NC(=O)[C@H](Cc2ccccc2)NC(=O)[C@@H](C(C)C)NC(=O)[C@@H]([C@H](C)CC)NC(=O)[C@H](NC(=O)[C@H](NC(=O)[C@H](CCCN)NC(=O)[C@H]2CCCN2C(=O)[C@H](NC(=O)[C@@H](NC(=O)[C@@H](NC(=O)[C@H](NC(=O)C2CCC(C)CC2)C(C)C)[C@@H](C)O)C(C)C)C(C)C)[C@H](C)CC)[C@H](C)OC(=O)[C@H](C(C)C)NC1=O (stereo not given in full)	503 nM	598 nM	426 nM	642 nM	633 nM	977 nM	810 nM	788 nM	690 nM	839 nM	244 nM	280 nM	3200 nM	2660 nM	4530 nM	2300 nM	298 nM	350 nM	1030 nM	477 nM	GI50 (HT-29): 551 nM; TGI (HT-29): 554 nM; GI50 ([4]; read-out: GI50): 526 nM; CC50 [4]: 441 nM; GI50 (LNCaP): 1070 nM; TGI (LNCaP): 1170 nM; CC50 (LNCaP): 1260 nM; CC50 (K562): 1810 nM; LC50 (A549): 1340 nM; TGI (A549): 1180 nM; GI50 (A549; read-out: GI50): 1040 nM; GI50 (HeLa): 904 nM; TGI (HeLa): 897 nM; CC50 (HeLa): 892 nM; GI50 (LoVo [5]): 340 nM; TGI (LoVo [5]): 329 nM; CC50 (LoVo [5]): 319 nM; TGI (SK-MEL-28): 1060 nM; GI50 (SK-MEL-28; read-out: GI50): 1010 nM; CC50 (SK-MEL-28): 1100 nM
